Laboratory results: ChEMBL document CHEMBL1137658, “Effect of caspofungin on metabolite profiles of Aspergillus species determined by nuclear magnetic resonance spectroscopy” (2007)
≈ marks a conversion by molar mass, not a printed value.

What was measured:
Aspergillus niger [1] = assay: Antifungal activity against Aspergillus niger isolate 05-290-2479 after 48 hrs by broth microdilution method; type: functional; settings: isolate 05-290-2479, 48 h
Summary of the method: (§1)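 Modified CLSI M38-A broth microdilution in RPMI 1640 with l-glutamine, 2% glucose (not 0.2%), MOPS pH 7. Serial drug dilutions 0.03125 to 16 μg/ml in microtiter plates stored at −70°C up to 3 weeks. Run in duplicate. MIC = lowest concentration completely inhibiting visible growth.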

Aspergillus fumigatus [2] = assay: Inhibition of metabolite production in Aspergillus fumigatus isolate 06-067-1639 assessed as lowest drug concentration required to inhibit 50% glycine betaine, fumarate, malate production after 48 hrs in presence of 2 % glucose by NMR spectroscopy; type: functional
Summary of the method: (§2)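 Cultures grown in RPMI 1640-2% glucose-MOPS with drug series, 48 h. Culture media analysed by 600-MHz ¹H NMR. MEP taken from stack plots and peak integrals of resolved resonances, as lowest drug concentration suppressing nutrient use or metabolite production by ≥50%. Alternative MEP: lowest concentration raising fumarate >50%.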

Aspergillus nidulans [3] = assay: Antifungal activity against Aspergillus nidulans isolate 05-326-1785 after 72 hrs by broth microdilution method; type: functional; settings: isolate 05-326-1785, 72 h; summary of the method: as §1
Aspergillus nidulans [4] = assay: Inhibition of metabolite production in Aspergillus nidulans isolate 00-202661 assessed as lowest drug concentration required to inhibit 50% fumarate production after 72 hrs in presence of 2 % glucose by NMR spectroscopy; type: functional
Summary of the method: (§3)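 A. nidulans grows slowly, so spectra were recorded after 72 h incubation in RPMI 1640-2% glucose-MOPS with drug dilutions. 600-MHz ¹H NMR of culture medium. Fumarate peak integrals plotted against drug concentration. MEP = lowest concentration with ≥50% fall in fumarate.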

Aspergillus niger [5] = assay: Antifungal activity against Aspergillus niger isolate 05-112-3701 after 48 hrs by broth microdilution method; type: functional; settings: isolate 05-112-3701, 48 h
Summary of the method: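 CLSI M38-A broth microdilution, modified to use RPMI 1640 with 2% glucose (instead of 0.2%), 0.3 g/liter l-glutamine and 0.165 M MOPS at pH 7. Drug twofold dilutions 0.03125–16 μg/ml. Run in duplicate. MIC is the lowest concentration with no visible growth. For the lipopeptide, MEC is read at 48 h as the lowest concentration giving aberrant hyphae under an inverted microscope.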

Aspergillus terreus [6] = assay: Inhibition of metabolite production in Aspergillus terreus isolate 06-059-2428 assessed as lowest drug concentration required to inhibit 50% ethanol production after 48 hrs in presence of 2 % glucose by NMR spectroscopy; type: functional; summary of the method: as §2
Aspergillus terreus [7] = assay: Antifungal activity against Aspergillus terreus isolate 04-188-2548 after 48 hrs by broth microdilution method; type: functional; settings: isolate 04-188-2548, 48 h
Aspergillus fumigatus [8] = assay: microbe, parasite or virus in culture; settings: ATCC 204305, 48 h
Aspergillus flavus [9] = assay: Antifungal activity against Aspergillus flavus isolate 05-314-1100 after 48 hrs by broth microdilution method; type: functional; settings: isolate 05-314-1100, 48 h
Aspergillus flavus [10] = assay: Inhibition of metabolite production in isolate Aspergillus flavus 05-314-1100 assessed as lowest drug concentration required to inhibit 50% fumarate, malate production after 48 hrs in presence of 2 % glucose by NMR spectroscopy; type: functional, isolate  05-314-1100; summary of the method: as §2
Aspergillus terreus [11] = assay: Antifungal activity against Aspergillus terreus isolate 06-059-2428 after 48 hrs by broth microdilution method; type: functional; settings: isolate 06-059-2428, 48 h; summary of the method: as §1
Aspergillus niger [12] = assay: Inhibition of metabolite production in Aspergillus niger isolate 05-290-2479 assessed as lowest drug concentration required to inhibit 50% citrate production after 48 hrs in presence of 2 % glucose by NMR spectroscopy; type: functional; summary of the method: as §2
Aspergillus niger [13] = assay: Inhibition of metabolite production in Aspergillus niger isolate 05-112-3701 assessed as lowest drug concentration required to inhibit 50% citrate production after 48 hrs in presence of 2 % glucose by NMR spectroscopy; type: functional; summary of the method: as §2
Aspergillus nidulans [14] = assay: Antifungal activity against Aspergillus nidulans isolate 00-202661 after 72 hrs by broth microdilution method; type: functional; settings: isolate 00-202661, 72 h; summary of the method: as §1
Aspergillus fumigatus [15] = assay: Inhibition of metabolite production in Aspergillus fumigatus ATCC 204305 assessed as lowest drug concentration required to inhibit 50% fungal metabolite production after 72 hrs in presence of 2 % glucose by NMR spectroscopy; type: functional
Summary of the method: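 Caspofungin dilutions with A. fumigatus ATCC 204305 in RPMI 1640-2% glucose-MOPS, incubated 72 h. ¹H NMR of medium. MEP = lowest concentration giving ≥50% fall in malate, glycine betaine or fumarate peak areas.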

Aspergillus flavus [16] = assay: Increase in metabolite production in Aspergillus flavus isolate 05-314-1100 assessed as lowest drug concentration required to increase >50% fumarate production after 48 hrs in presence of 2 % glucose by NMR spectroscopy; type: functional; summary of the method: as §2
Aspergillus flavus [17] = assay: Inhibition of metabolite production in Aspergillus flavus ATCC 204304 assessed as lowest drug concentration required to inhibit 50% fumarate, malate production after 48 hrs in presence of 2 % glucose by NMR spectroscopy; type: functional; summary of the method: as §2
Aspergillus fumigatus [18] = assay: microbe, parasite or virus in culture; settings: isolate 06-067-1639, 48 h
Aspergillus nidulans [19] = assay: Inhibition of metabolite production in Aspergillus nidulans isolate 05-326-1785 assessed as lowest drug concentration required to inhibit 50% fumarate production after 72 hrs in presence of 2 % glucose by NMR spectroscopy; type: functional; summary of the method: as §3
Aspergillus fumigatus [20] = assay: Inhibition of metabolite production in Aspergillus fumigatus ATCC 204305 assessed as lowest drug concentration required to inhibit 50% glycine betain, fumarate, malate production after 48 hrs in presence of 2 % glucose by NMR spectroscopy; type: functional; summary of the method: as §2
Aspergillus flavus [21] = assay: Antifungal activity against Aspergillus flavus ATCC 204304 after 48 hrs by broth microdilution method; type: functional; settings: ATCC 204304, 48 h; summary of the method: as §1
Aspergillus terreus [22] = assay: Inhibition of metabolite production in Aspergillus terreus isolate 04-188-2548 assessed as lowest drug concentration required to inhibit 50% ethanol, fumarate, malate production after 48 hrs in presence of 2 % glucose by NMR spectroscopy; type: functional; summary of the method: as §2
Aspergillus fumigatus [23] = assay: microbe, parasite or virus in culture; settings: ATCC 204305, 72 h

`C[C@@H]1[C@H](O)[C@@H](C)/C=C/C=C/C=C/C=C/C=C/C=C/C=C/[C@H](O[C@@H]2O[C@H](C)[C@@H](O)[C@H](N)[C@@H]2O)C[C@@H]2O[C@](O)(C[C@@H](O)C[C@@H](O)[C@H](O)CC[C@@H](O)C[C@@H](O)CC(=O)O[C@H]1C)C[C@H](O)[C@H]2C(=O)O` [AMPHOTERICIN B] gave an MIC (Aspergillus niger [1]) of 0.25 mg/L (≈ 0.271 µM), an Activity (Aspergillus fumigatus [2]) of 0.5 µg/mL and an MIC (Aspergillus nidulans [3]) of 0.5 mg/L (≈ 0.541 µM). The Activity (Aspergillus nidulans [4]) was 0.25 µg/mL, the MIC (Aspergillus niger [5]) was 0.5 mg/L (≈ 0.541 µM) and the Activity (Aspergillus terreus [6]) was 0.06 µg/mL. It also gave an MIC (Aspergillus terreus [7]) of 2 mg/L (≈ 2.16 µM), an MIC (Aspergillus fumigatus [8]) of 1 mg/L (≈ 1.08 µM) and an MIC (Aspergillus flavus [9]) of 4 mg/L (≈ 4.33 µM). The Activity (Aspergillus flavus [10]) was 2 µg/mL, the MIC (Aspergillus terreus [11]) was 1 mg/L (≈ 1.08 µM) and the Activity (Aspergillus niger [12]) was 0.125 µg/mL. For the same compound, the Activity (Aspergillus niger [13]) was 0.25 µg/mL, the MIC (Aspergillus nidulans [14]) was 1 mg/L (≈ 1.08 µM) and the Activity (Aspergillus fumigatus [15]) was 1 µg/mL. The Activity (Aspergillus flavus [16]) was 0.06 µg/mL, the Activity (Aspergillus flavus [17]) was 2 µg/mL and the MIC (Aspergillus fumigatus [18]) was 1 mg/L (≈ 1.08 µM). The Activity (Aspergillus nidulans [19]) was 0.5 µg/mL, the Activity (Aspergillus fumigatus [20]) was 0.25 µg/mL and the MIC (Aspergillus flavus [21]) was 8 mg/L (≈ 8.66 µM). For the same compound, the Activity (Aspergillus terreus [22]) was 2 µg/mL and the MIC (Aspergillus fumigatus [23]) was 1 mg/L (≈ 1.08 µM).
